Results collected from several papers.
Lines come from different studies, so protocols differ.
Target: cAMP-dependent protein kinase catalytic subunit PRKX (PRKX, Homo sapiens, UniProt P51817)
Sequence (P51817 1-358, as in one of the studies): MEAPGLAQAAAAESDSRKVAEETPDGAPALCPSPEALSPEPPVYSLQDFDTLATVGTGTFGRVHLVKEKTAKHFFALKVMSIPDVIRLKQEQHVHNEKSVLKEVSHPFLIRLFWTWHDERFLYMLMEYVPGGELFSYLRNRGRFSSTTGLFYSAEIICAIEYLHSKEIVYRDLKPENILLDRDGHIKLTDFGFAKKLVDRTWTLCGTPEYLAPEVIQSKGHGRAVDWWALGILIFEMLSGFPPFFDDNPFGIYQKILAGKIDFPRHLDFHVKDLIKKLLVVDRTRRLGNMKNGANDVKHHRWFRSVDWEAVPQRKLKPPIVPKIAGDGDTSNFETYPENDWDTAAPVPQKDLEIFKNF

COc1cc(Nc2ncc(F)c(Nc3ccc4c(n3)NC(=O)C(C)(C)O4)n2)cc(OC)c1OC — inhibition (binding; 10 µM): 0%
Nc1ncc(-c2nc(N3CCOCC3)nc(N3CCOCC3)n2)c(C(F)F)n1 — remaining binding (binding, competition with immobilised ligand; 10 µM): 90%
Cn1cncc1[C@@](O)(COc1ccc(C#N)cc1-c1ccc(OC(F)(F)F)cc1)c1ccc(C#N)cc1 — remaining binding (cell-free assay, competition with immobilised ligand; 1 µM): 94%
CC(C)(C)c1cc(C=C(C#N)C#N)cc(Br)c1O — remaining activity (enzyme activity, inhibitor; 0.5 µM): 102%
COc1ncccc1-c1cnn2ccc(N3CCN(C(=O)OC(C)C)CC3)nc12 — remaining binding (binding, competition with immobilised ligand; 1 µM): 100%
Cn1cc(-c2cccc(N3CCc4c(sc5c4CC(C)(C)C5)C3=O)c2CO)cc(Nc2ccncn2)c1=O — inhibition (enzyme activity, inhibitor; 1 µM): 1%
Cc1nn(C)cc1-c1nc2c(N3CCN(Cc4ccc(Cl)cc4)CC3)c(Cl)cnc2[nH]1 — remaining binding (binding, competition with immobilised ligand; 1 µM): 18%
Cn1cc(-c2cc(F)cc(N3CCn4c(cc5c4CCCC5)C3=O)c2CO)cc(Nc2ccc(N3CCN(C4COC4)CC3)cn2)c1=O — inhibition (enzyme activity, inhibitor; 0.1 µM): 17%
O=c1[nH]c2ccccc2n1C1CCN(Cc2ccc(-c3[nH]c4cc5ncnc5cc4nc3-c3ccccc3)cc2)CC1 — remaining signal (cell-free assay; 0.5 µM): 101%
